Measurements from ChEMBL document CHEMBL1156239, “Synthesis, anticonvulsant and antimicrobial activities of some new 2-acetylnaphthalene derivatives” (Bioorg Med Chem, 2010).
Converted amounts (≈) assume the structure as drawn. The source made the active and inactive calls. The rule behind the calls is not given here.

Experiments:
Rattus norvegicus [1] = experiment: Anticonvulsant activity in Sprague-Dawley rat assessed as inhibition of maximal electroshock-induced seizures at 30 mg/kg, ip; type: functional, organism-based; parameters: dose 30 mg/kg
Mus musculus [2] = experiment: Anticonvulsant activity in CF1 mouse assessed as time to peak effect for inhibition of maximal electroshock-induced seizures at 23 mg/kg, ip after 1 hr; type: functional, organism-based; parameters: dose 23 mg/kg
Mus musculus [3] = experiment: Neurotoxicity in CF1 mouse assessed as time to peak effect for ability to grasp rotarod at 150 mg/kg, ip by rotarod test; type: toxicity, organism-based; parameters: dose 150 mg/kg, route intraperitoneal; conditions: in vivo
Mus musculus [4] = experiment: Neurotoxicity in CF1 mouse assessed as time to peak effect muscle spasms at 150 mg/kg, ip by rotarod test; type: toxicity, organism-based, Muscle tissue; parameters: dose 150 mg/kg, route intraperitoneal; conditions: in vivo
Rattus norvegicus [5] = experiment: Anticonvulsant activity in rat assessed as inhibition of hippocampal kindle-stimulated seizures at 300 mg/kg, ip; type: functional, organism-based; parameters: dose 300 mg/kg; conditions: Hippocampus
In short: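 Hippocampal kindled rat model; single animal given 300 mg/kg ip.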

Enterococcus faecalis = experiment: Antibacterial activity against Enterococcus faecalis ATCC 29212 after 24 hrs by broth microdilution method; type: functional; conditions: ATCC 29212, 24 h
In short: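 Broth microdilution in Mueller Hinton broth; compound stocks in DMSO, diluted into test medium. Plates incubated at 35 °C and read visually after 24 h. MIC taken as lowest concentration preventing visible growth. Ampicillin reference.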

Mus musculus [6] = experiment: Neurotoxicity in CF1 mouse at 30 mg/kg, ip after 0.5 hrs by rotarod test; type: toxicity, organism-based; parameters: dose 30 mg/kg, route intraperitoneal; conditions: in vivo
In short: (§1)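 Male albino CF#1 mice (18–25.5 g) dosed ip with compound suspended in 0.5% methylcellulose, 0.5 h or 4 h before testing; neurotoxicity assessed by rotarod, scored as number toxic/number tested.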

Mus musculus [7] = experiment: Neurotoxicity in CF1 mouse assessed as ability to grasp rotarod at 300 mg/kg, ip after 0.5 hrs by rotarod test; type: toxicity, organism-based; parameters: dose 300 mg/kg, route intraperitoneal; conditions: in vivo; in short: as §1
Mus musculus [8] = experiment: Neurotoxicity in CF1 mouse assessed as ability to grasp rotarod at 300 mg/kg, ip after 4 hrs by rotarod test; type: toxicity, organism-based; parameters: dose 300 mg/kg, route intraperitoneal; conditions: in vivo
In short: (§2)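 Male albino CF#1 mice (18–25.5 g), free access to food and water except during testing, under NINDS Anticonvulsant Screening Program procedures. Compounds were suspended in 0.5% methylcellulose and given ip. Neurotoxicity was scored by rotarod 0.5 h and 4 h after dosing, at screening doses of 30, 100 or 300 mg/kg. Results are reported as affected/tested animals.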

Mus musculus [9] = experiment: Neurotoxicity in CF1 mouse assessed as mortality at 300 mg/kg, ip after 4 hrs by rotarod test; type: toxicity, organism-based; parameters: dose 300 mg/kg, route intraperitoneal; conditions: in vivo; in short: as §2
Rattus norvegicus [10] = experiment: Anticonvulsant activity in Sprague-Dawley rat assessed as inhibition of maximal electroshock-induced seizures at 30 mg/kg, po after 1 hr; type: functional, organism-based; parameters: dose 30 mg/kg
In short: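 Male albino Sprague-Dawley rats (105–130 g) given a single oral 30 mg/kg dose suspended in 0.5% methylcellulose; MES (60 Hz, 150 mA, 0.2 s, tetracaine-anesthetized eyes) at 0.25, 0.5, 1, 2 and 4 h; 4 rats per time point; scored protected/tested.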

Rattus norvegicus [11] = experiment: Neurotoxicity in Sprague-Dawley rat at 30 mg/kg, po after 1 hr by rotarod test; type: toxicity, organism-based; parameters: dose 30 mg/kg, route oral; conditions: in vivo
Rattus norvegicus [12] = experiment: Neurotoxicity in Sprague-Dawley rat at 30 mg/kg, ip after 0.25 hrs by rotarod test; type: toxicity, organism-based; parameters: dose 30 mg/kg, route intraperitoneal; conditions: in vivo

CC(C)CC(=O)OC(Cn1ccnc1)c1ccc2ccccc2c1 (stereo not drawn)
inhibition (Rattus norvegicus [1]): Active
Activity (Mus musculus [2]): inactive
Time (Mus musculus [3]): 0.25 h
Time (Mus musculus [4]): 0.25 h
inhibition (Rattus norvegicus [5]): inactive
MIC (Enterococcus faecalis): 64 µg/mL (≈ 199 µM)
Activity (Mus musculus [6]): Non-toxic
Activity (Mus musculus [7]): Toxic
Activity (Mus musculus [8]): Toxic
Activity (Mus musculus [9]): Toxic
inhibition (Rattus norvegicus [10]): inactive
Activity (Rattus norvegicus [11]): Non-toxic
Activity (Rattus norvegicus [12]): Non-toxic
